PubChem BioAssay
The source made the active and inactive calls.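 How the source made its calls, unless noted: active means visually confirmed hit in the image check and inhibition above 20%; inconclusive means visually confirmed hit but inhibition not above 20%; inactive means no visual hit in the image check.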

Key:
[1] = inhibitors of TNFa-induced NFkB p65 translocation, primary screen, imaging, HUVEC, MLSMR starter and 10KST1 sets (AID 438;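 active means inhibition above 20% together with a positive visual image hit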;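 further: compound added about 3h40 before a 20 min TNFalpha stimulation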;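 on inhibition: signal is the nuclear over cytoplasmic p65 intensity ratio per well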); settings: HUVEC TNFa-induced p65 nuclear translocation; cell count: measured here: nuclei count (cytotoxicity indicator), at 2.08 µM; inhibition: at 2 µM, stronger effect = higher value, 0% TNFa-plus-vehicle, 100% no-TNFa wells
[2] = reduction of polyQ htt aggregates in cells – imaging, exon1htt(103Q)mCFP cells, high-content imaging, primary screen (AID 483;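 active means visual image review flags a hit and inhibition of aggregation exceeds 20%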;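 further: compound exposure lasted 3 days before fixation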;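 on nuclei count: percent of the per-plate median nuclei count of sample wells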); settings: exon1htt(103Q)mCFP cell line, aggregate imaging, at 2 µM; inhibition of aggregation: stronger effect = higher value; nuclei count: measured here: cell count, toxicity
[3] = endothelial E-selectin expression blockers – imaging, HUVEC, immunofluorescence, MLSMR starter and 10KST1 sets, primary screen (AID 487); settings: HUVEC TNFalpha-induced E-selectin immunofluorescence imaging, at 2 µM; inhibition: stronger effect = higher value; nuclei count: measured here: cell number, toxicity;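 on inhibition: signal is fraction of cell area covered by stained E-selectin grains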;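 on nuclei count: 100% = median nuclei count of all wells on the same plate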
[4] = target: Voltage-gated potassium channel subunit beta-2 (Rattus norvegicus) (UniProt P62483); test: inhibitors of rat Kvbeta2 reductase activity – biochemical, NADPH fluorescence, primary screen (AID 622;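 active means fluorescence slope higher than the sample average by over 3 SD, cut at about -0.22 in these data, passing the limit was not always enough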;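 further: slope of raw intensity against log time taken from 70 to 1610 s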); settings: recombinant KvBeta, 4-cyanobenzaldehyde reduction, at 10 µM, stronger effect = higher value
Chain of Voltage-gated potassium channel subunit beta-2 (Rattus norvegicus) (P62483 whole entry, looked up): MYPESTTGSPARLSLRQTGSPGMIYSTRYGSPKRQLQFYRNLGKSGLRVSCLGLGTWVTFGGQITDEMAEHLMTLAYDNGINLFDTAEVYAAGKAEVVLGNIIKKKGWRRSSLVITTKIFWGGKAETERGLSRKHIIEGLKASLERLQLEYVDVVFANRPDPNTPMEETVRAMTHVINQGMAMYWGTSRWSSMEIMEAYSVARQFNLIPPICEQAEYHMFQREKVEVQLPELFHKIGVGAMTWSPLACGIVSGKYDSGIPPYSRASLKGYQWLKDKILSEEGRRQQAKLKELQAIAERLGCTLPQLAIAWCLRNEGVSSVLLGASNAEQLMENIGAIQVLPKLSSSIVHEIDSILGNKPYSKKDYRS

[5] = target: Voltage-gated potassium channel subunit beta-2 (Rattus norvegicus) (UniProt P62483); test: enhancers of rat Kvbeta2 NADPH turnover – biochemical, NADPH fluorescence, primary screen (AID 623;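 active means NADPH fluorescence slope more negative than the mean of all samples by about 3 SD, 99.7% confidence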;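 further: fluorescence intensity change per second fitted from 20 to 320 s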); settings: Recombinant KvBeta, NADPH fluorescence decrease slope, 10 min; at 10 µM; stronger effect = lower value
[6] = target: Muscarinic acetylcholine receptor M4 (Homo sapiens) (UniProt P08173); test: M4-linked GIRK flux change, two-sided – cell-based, HEK293 M4/GIRK, thallium flux, BTC-AM, M4 allosteric agonist project, primary screen (AID 625;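 active means fluorescence slope after compound addition differing from the mean of all tested samples at 99.7% confidence, mostly higher but some lower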;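 further: thallium influx through GIRK channels coupled to M4 in HEK293 cells with BTC-AM dye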); settings: at 10 µM, actives lie on both sides
Chain of Muscarinic acetylcholine receptor M4 (Homo sapiens) (P08173 whole entry, looked up): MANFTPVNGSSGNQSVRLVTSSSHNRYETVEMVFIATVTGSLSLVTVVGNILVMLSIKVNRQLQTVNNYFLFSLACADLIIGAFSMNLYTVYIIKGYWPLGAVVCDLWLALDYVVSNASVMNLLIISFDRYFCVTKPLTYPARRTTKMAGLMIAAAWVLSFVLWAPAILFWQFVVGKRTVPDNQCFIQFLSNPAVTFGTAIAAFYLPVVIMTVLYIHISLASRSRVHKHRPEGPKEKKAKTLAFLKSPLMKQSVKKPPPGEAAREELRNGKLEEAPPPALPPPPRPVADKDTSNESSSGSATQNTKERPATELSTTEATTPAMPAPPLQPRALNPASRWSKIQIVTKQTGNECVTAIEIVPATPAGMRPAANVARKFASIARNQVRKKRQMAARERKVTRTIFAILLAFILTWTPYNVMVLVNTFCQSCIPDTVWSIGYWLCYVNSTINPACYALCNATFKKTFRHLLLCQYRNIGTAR
In short: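 Material: M4/GIRK1/GIRK2 stable HEK293 cell line. Medium: pH 7.3 thallium assay buffer. Dosing: single compound concentration, 10 µM final. Schedule: 1 h dye loading, 2 min kinetic read. Measured by: kinetic fluorescence with BTC-AM dye. Read-out: post-addition slope, 15–24 s, of baseline-normalized fluorescence. Benchmarks: carbachol and DMSO controls.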

[7] = blockers of RIG-like receptor reporter activation – cell-based, Sendai virus stimulus, luciferase, 10K MLSCN set, TLR/RLR signaling modifier project, primary screen (AID 602276;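 active means inhibition at or above 50% at 10 µM; inactive means inhibition below 50%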;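 further: firefly luciferase from ISG56 promoter only with Renilla not read in this screen; 0% = Sendai virus plus DMSO and 100% = medium plus DMSO without virus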); settings: HEK293 RL24 IRF3 luciferase reporter, at 10 µM, stronger effect = higher value
[8] = TLR3 IRF3 reporter activation blockers – cell-based, poly I:C stimulus, luciferase, 10K MLSCN set, primary screen (AID 602277;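 active means inhibition of the reporter signal at or above 50%; inactive means inhibition below 50%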); settings: HEK293-TLR3 RL24 IRF3 luciferase reporter, at 10 µM, stronger effect = higher value

| SMILES | cell count [1] | inhibition [1] | inhibition of aggregation [2] | nuclei count [2] [%] | inhibition [3] | nuclei count [3] [%] | fluorescence slope [4] | NADPH fluorescence slope [5] | fluorescence slope [6] | inhibition [7] | inhibition [8] |
| --- | --- | --- | --- | --- | --- | --- | --- | --- | --- | --- | --- |
| Cc1ccc(Cn2nnc3c(=O)n(CC(=O)NCC4CCCO4)cnc32)cc1 (stereo not drawn) | 792 | -13.6% (inactive) | -20.8% (inactive) | 102 | -51.5% (inactive) | 98.4 | -0.459 (inactive) | -4.1e-05 (inactive) | 0.00672 (inactive) | 9.27% (inactive) | 18.9% (inactive) |
| CCCCCCn1c(SCCCC)nc2c1c(=O)[nH]c(=O)n2C | 384 | -8% (inactive) | -12.5% (inactive) | 101 | -10.4% (inactive) | 104 | -0.543 (inactive) | -3.9e-05 (inactive) | 0.00572 (inactive) | 0.691% (inactive) | 10.6% (inactive) |
| O=C(CN1C(=O)NC2(CCCCCC2)C1=O)N1CCC(Cc2ccccc2)CC1 | 444 | 2.9% (inactive) | -3.9% (inactive) | 99.8 | -38.1% (inactive) | 104 | -0.366 (inactive) | 2.2e-05 (inactive) | 0.00581 (inactive) | 0.617% (inactive) | 15.9% (inactive) |
| COc1ccccc1-c1coc2c(CN3CCN(CCO)CC3)c(O)ccc2c1=O | 615 | -0.2% (inactive) | -9.4% (inactive) | 102 | -16% (inactive) | 105 | -0.027 (active) | 5.8e-06 (inactive) | 0.0043 (inactive) | 12.9% (inactive) | 5.54% (inactive) |
| CC(C)(C)N(Cc1cc2ccccc2[nH]c1=O)C(=O)C1CCCCC1 | 510 | -1.4% (inactive) | -4.5% (inactive) | 110 | 4% (inactive) | 95.6 | -0.455 (inactive) | -7.9e-05 (inactive) | 0.00597 (inactive) | -3.62% (inactive) | 9.15% (inactive) |
| CCCn1cc(SCC(=O)NCc2ccco2)c2ccccc21 | 679 | -25.2% (inactive) | -35.4% (inactive) | 124 | 20% (inactive) | 100 | -0.521 (inactive) | 9.7e-06 (inactive) | 0.00408 (inactive) | 13% (inactive) | 5.85% (inactive) |
| Cc1ccc(F)cc1NC(=O)Cc1nn(C)c(=O)c2ccccc12 | 247 | 0.9% (inactive) | 4.8% (inactive) | 93.3 | 17.2% (inactive) | 102 | -0.555 (inactive) | -2.8e-05 (inactive) | 0.00476 (inactive) | 7.41% (inactive) | -19% (inactive) |
| O=C(COc1nnnc2ccccc12)N1CCCc2ccccc21 | 327 | 0.2% (inactive) | -10.1% (inactive) | 106 | -50.4% (inactive) | 130 | -0.43 (inactive) | -7.5e-05 (inactive) | 0.00597 (inactive) | 8.08% (inactive) | 16.5% (inactive) |
| O=c1c2ccccc2sn1-c1ccc(S(=O)(=O)N2CCCCC2)cc1 | 539 | -20.9% (inactive) | -8.4% (inactive) | 115 | 53.4% (inactive) | 83.7 | -0.271 (inactive) | -1.7e-05 (inactive) | 0.00829 (inactive) | 3.69% (inactive) | 7.09% (inactive) |
| COC(=O)Cn1cc(C(=O)c2cccs2)c2ccccc21 | 220 | -21.4% (inactive) | 8.5% (inactive) | 82.9 | 4.3% (inactive) | 70.5 | -0.554 (inactive) | -3.7e-05 (inactive) | 0.00685 (inactive) | 14.1% (inactive) | 20.4% (inactive) |
| Cc1nc(SCC(=O)N2CCC(C(N)=O)CC2)n[nH]1 | 516 | -17.1% (inactive) | -2.4% (inactive) | 98.4 | -33.4% (inactive) | 119 | -0.581 (inactive) | -5.6e-05 (inactive) | 0.00602 (inactive) | -0.32% (inactive) | -1.6% (inactive) |
| O=C(/C=N/O)Nc1cccnc1 | 351 | -10.2% (inactive) | 17.5% (inactive) | 86 | 57.2% (inactive) | 98.5 | -0.552 (inactive) | -2.2e-05 (inactive) | 0.00502 (inactive) | 21.9% (inactive) | 26.5% (inactive) |
| CCOC(=O)c1[nH]c(C)c(C(=O)Nc2cc(OC)ccc2OC)c1C | 671 | -5.9% (inactive) | -3.7% (inactive) | 2.5 | -153% (inactive) | 111 | -0.415 (inactive) | 4.7e-05 (inactive) | 0.00644 (inactive) | 30.4% (inactive) | 51.4% (active) |
| CNC(=O)CN(c1cc(C)ccc1OC)S(=O)(=O)c1ccc(C)cc1 | 317 | 5% (inactive) | -22% (inactive) | 107 | 6.9% (inactive) | 105 | -0.563 (inactive) | -1.4e-05 (inactive) | 0.00434 (inactive) | 5.72% (inactive) | 6.94% (inactive) |
| N#Cc1cn(CC(=O)N2CCCC2)c2ccccc12 | 391 | 3% (inactive) | -10.4% (inactive) | 108 | -18.5% (inactive) | 95.9 | -0.562 (inactive) | -6.6e-05 (inactive) | 0.00355 (inactive) | 17.7% (inactive) | 22.5% (inactive) |
| O=C(O)CCc1ccc(-c2cccs2)n1NC(=O)c1ccco1 | 719 | 3.6% (inactive) | -10.1% (inactive) | 107 | -93.6% (inactive) | 132 | -0.463 (inactive) | 1.5e-05 (inactive) | 0.00473 (inactive) | 20.8% (inactive) | 17.9% (inactive) |
| CC(C)Oc1ccc(C2C(C(=O)c3ccco3)=C(O)C(=O)N2CCCN(C)C)cc1 (stereo not drawn) | 694 | -5.2% (inactive) | 17.7% (inactive) | 80.9 | -16.4% (inactive) | 112 | -0.476 (inactive) | -0.000237 (inactive) | 0.00376 (inactive) | 13.1% (inactive) | 8.15% (inactive) |
| N#CCc1nc(CSc2nc3ccccc3s2)cs1 | 347 | -4.4% (inactive) | -7.5% (inactive) | 98 | -27.5% (inactive) | 114 | -0.551 (inactive) | -2.5e-05 (inactive) | 0.0089 (inactive) | -24.2% (inactive) | -87.8% (inactive) |
| N#Cc1c(N)nc(SCc2ccncc2)c(C#N)c1-c1cccs1 | 321 | 10.9% (inactive) | -2.2% (inactive) | 32.8 | 13.8% (inactive) | 107 | -0.529 (inactive) | -2.3e-05 (inactive) | 0.0051 (inactive) | 26.1% (inactive) | 25.1% (inactive) |
| CCOC(=O)c1sc(NC(=O)CSc2nc3c(cc2C#N)CCC3)c(C#N)c1C | 775 | -6.4% (inactive) | -2.5% (inactive) | 94.5 | -140% (inactive) | 140 | -0.457 (inactive) | 2.2e-05 (inactive) | 0.00501 (inactive) | 18.5% (inactive) | 18.8% (inactive) |
| CCn1c(SCC(=O)NCCc2ccc(Cl)cc2)nnc1-c1cccs1 | 616 | 6.9% (inactive) | 25.3% (inactive) | 69.4 | -11.2% (inactive) | 106 | -0.572 (inactive) | -5e-05 (inactive) | 0.00799 (inactive) | -15.7% (inactive) | -13.3% (inactive) |
| COC(=O)c1[nH]c2ccccc2c1NS(=O)(=O)c1ccc(OC)cc1OC | 655 | -11.9% (inactive) | 13% (inactive) | 103 | -72% (inactive) | 118 | -0.524 (inactive) | -0.000111 (inactive) | 0.00563 (inactive) | 19.9% (inactive) | 37.3% (inactive) |
| Cc1ccc(SCCC(=O)N(C)C)cc1 | 637 | -8.6% (inactive) | 10.5% (inactive) | 89.8 | -143% (inactive) | 103 | -0.459 (inactive) | -2.6e-05 (inactive) | 0.00561 (inactive) | -10.8% (inactive) | -52.8% (inactive) |
| COC(=O)c1cc(NC(=O)C2CC=CCC2C(=O)O)cc(C(=O)OC)c1 (stereo not drawn) | 800 | -6.9% (inactive) | -7.4% (inactive) | 108 | 5.2% (inactive) | 97.7 | -0.536 (inactive) | -4.3e-05 (inactive) | 0.00439 (inactive) | 9.55% (inactive) | 7.94% (inactive) |
| CCCCn1c(SCC(=O)c2ccc3c(c2)OCCO3)nnc1-c1ccco1 | 528 | -12.7% (inactive) | -5.2% (inactive) | 108 | 15.4% (inactive) | 110 | -0.483 (inactive) | 0.00011 (inactive) | 0.00599 (inactive) | 6.03% (inactive) | 12.4% (inactive) |
| CN(C(=O)c1ccncc1)C1CC(C)(C)N(O)C(C)(C)C1 | 344 | 2.8% (inactive) | -9.8% (inactive) | 103 | -67.4% (inactive) | 119 | -0.592 (inactive) | -2.2e-05 (inactive) | 0.00587 (inactive) | -0.539% (inactive) | 8.86% (inactive) |
| Cc1nc(C)c(C(=O)Nc2ccc(Oc3ccccc3)cc2)o1 | 405 | 0.6% (inactive) | -26.8% (inactive) | 105 | -128% (inactive) | 119 | -0.306 (inactive) | -2.3e-05 (inactive) | 0.00832 (inactive) | -20.2% (inactive) | -128% (inactive) |
| O=C(c1ccccc1)N1CCCCC(Sc2nnnn2-c2ccccc2)C1=O (stereo not drawn) | 385 | -15.4% (inactive) | 28.5% (inactive) | 76.4 | -112% (inactive) | 134 | -0.546 (inactive) | -2.4e-05 (inactive) | 0.00399 (inactive) | 4.27% (inactive) | 4.71% (inactive) |
